Test results published in ChEMBL document CHEMBL5058577, “EUbOPEN Chemogenomics Library 2 (Multiplex)” (2022).

Test system: HEK-293T
Test: Multiplex assay against HEK293T
Format: toxicity, cell-based
Details: human
Procedure, shortened: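 Compound was added to live cells that had been stained at seeding with Hoechst33342, BioTracker Green Microtubule Cytoskeleton Dye, MitoTracker Red and Annexin V Alexa Fluor 680, and imaging followed on a CQ1 microscope at 37°C and 5% CO2. CellPathfinder machine-learning gating divided cells into Hoechst high-intensity objects or normal cells, normal cells into healthy, pyknosed or fragmented nuclei, and pyknosed cells into mitotic or apoptotic. Tubulin, mitochondrial-mass and membrane-permeability phenotypes are per cents of healthy-nucleus cells.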

[1] = 12 h, 1 µM, compound concentration 1 uM, replicate 1
[2] = 12 h, 1 µM, compound concentration 1 uM, replicate 2
[3] = 12 h, 10 µM, compound concentration 10 uM, replicate 1
[4] = 12 h, 10 µM, compound concentration 10 uM, replicate 2
[5] = 24 h, 1 µM, compound concentration 1 uM, replicate 1
[6] = 24 h, 1 µM, compound concentration 1 uM, replicate 2
[7] = 24 h, 10 µM, compound concentration 10 uM, replicate 1
[8] = 24 h, 10 µM, compound concentration 10 uM, replicate 2
[9] = 48 h, 1 µM, compound concentration 1 uM, replicate 1
[10] = 48 h, 1 µM, compound concentration 1 uM, replicate 2
[11] = 48 h, 10 µM, compound concentration 10 uM, replicate 1
[12] = 48 h, 10 µM, compound concentration 10 uM, replicate 2

CCCCC[C@H](O)/C=C/[C@H]1[C@H](O)CC(=O)[C@@H]1CCCCCCC(=O)O [ALPROSTADIL]
Population Apoptotic (%) [1]: 35% | Population Fragmented Nuclei (%) [1]: 7% | Population Healthy Nuclei (%) [1]: 79% | Population Hoechst High Intensity Objects (%) [1]: 7% | Population Membrane Permeable-Phenotype (%) [1]: 0% | Population Mitochondria Different-Phenotype (%) [1]: 42% | Population Mitotic Cells (%) [1]: 64% | Population Normal (%) [1]: 92% | Population Pyknosed Nuclei (%) [1]: 13% | Population Tubulin-Different-Phenotype (%) [1]: 28% | Total Cell Count [1]: 471 | Population Apoptotic (%) [2]: 50% | Population Fragmented Nuclei (%) [2]: 6% | Population Healthy Nuclei (%) [2]: 80% | Population Hoechst High Intensity Objects (%) [2]: 6% | Population Mitochondria Different-Phenotype (%) [2]: 55% | Population Mitotic Cells (%) [2]: 49% | Population Normal (%) [2]: 93% | Population Tubulin-Different-Phenotype (%) [2]: 18% | Total Cell Count [2]: 392 | Population Apoptotic (%) [3]: 33% | Population Fragmented Nuclei (%) [3]: 7% | Population Healthy Nuclei (%) [3]: 78% | Population Hoechst High Intensity Objects (%) [3]: 6% | Population Membrane Permeable-Phenotype (%) [3]: 1% | Population Mitochondria Different-Phenotype (%) [3]: 48% | Population Mitotic Cells (%) [3]: 66% | Population Normal (%) [3]: 93% | Population Pyknosed Nuclei (%) [3]: 14% | Population Tubulin-Different-Phenotype (%) [3]: 33% | Total Cell Count [3]: 318 | Population Healthy Nuclei (%) [4]: 75% | Population Hoechst High Intensity Objects (%) [4]: 9% | Population Membrane Permeable-Phenotype (%) [4]: 0% | Population Mitochondria Different-Phenotype (%) [4]: 64% | Population Normal (%) [4]: 90% | Population Pyknosed Nuclei (%) [4]: 17% | Population Tubulin-Different-Phenotype (%) [4]: 30% | Total Cell Count [4]: 309 | Population Apoptotic (%) [5]: 35% | Population Fragmented Nuclei (%) [5]: 9% | Population Healthy Nuclei (%) [5]: 79% | Population Hoechst High Intensity Objects (%) [5]: 3% | Population Membrane Permeable-Phenotype (%) [5]: 1% | Population Mitochondria Different-Phenotype (%) [5]: 22% | Population Mitotic Cells (%) [5]: 64% | Population Normal (%) [5]: 96% | Population Pyknosed Nuclei (%) [5]: 10% | Population Tubulin-Different-Phenotype (%) [5]: 15% | Total Cell Count [5]: 605 | Population Apoptotic (%) [6]: 34% | Population Fragmented Nuclei (%) [6]: 6% | Population Healthy Nuclei (%) [6]: 85% | Population Hoechst High Intensity Objects (%) [6]: 4% | Population Membrane Permeable-Phenotype (%) [6]: 0% | Population Mitochondria Different-Phenotype (%) [6]: 35% | Population Mitotic Cells (%) [6]: 65% | Population Normal (%) [6]: 95% | Population Pyknosed Nuclei (%) [6]: 8% | Population Tubulin-Different-Phenotype (%) [6]: 14% | Total Cell Count [6]: 526 | Population Apoptotic (%) [7]: 32% | Population Fragmented Nuclei (%) [7]: 11% | Population Healthy Nuclei (%) [7]: 76% | Population Hoechst High Intensity Objects (%) [7]: 2% | Population Membrane Permeable-Phenotype (%) [7]: 0% | Population Mitochondria Different-Phenotype (%) [7]: 26% | Population Mitotic Cells (%) [7]: 67% | Population Normal (%) [7]: 97% | Population Pyknosed Nuclei (%) [7]: 12% | Population Tubulin-Different-Phenotype (%) [7]: 23% | Total Cell Count [7]: 439 | Population Apoptotic (%) [8]: 36% | Population Fragmented Nuclei (%) [8]: 7% | Population Healthy Nuclei (%) [8]: 79% | Population Hoechst High Intensity Objects (%) [8]: 8% | Population Mitochondria Different-Phenotype (%) [8]: 50% | Population Mitotic Cells (%) [8]: 63% | Population Normal (%) [8]: 91% | Population Tubulin-Different-Phenotype (%) [8]: 22% | Total Cell Count [8]: 345 | Population Apoptotic (%) [9]: 32% | Population Fragmented Nuclei (%) [9]: 13% | Population Healthy Nuclei (%) [9]: 79% | Population Hoechst High Intensity Objects (%) [9]: 2% | Population Membrane Permeable-Phenotype (%) [9]: 2% | Population Mitochondria Different-Phenotype (%) [9]: 12% | Population Mitotic Cells (%) [9]: 67% | Population Normal (%) [9]: 97% | Population Pyknosed Nuclei (%) [9]: 7% | Population Tubulin-Different-Phenotype (%) [9]: 11% | Total Cell Count [9]: 1005 | Population Apoptotic (%) [10]: 13% | Population Fragmented Nuclei (%) [10]: 16% | Population Healthy Nuclei (%) [10]: 77% | Population Hoechst High Intensity Objects (%) [10]: 3% | Population Membrane Permeable-Phenotype (%) [10]: 0% | Population Mitochondria Different-Phenotype (%) [10]: 21% | Population Mitotic Cells (%) [10]: 86% | Population Normal (%) [10]: 96% | Population Pyknosed Nuclei (%) [10]: 6% | Population Tubulin-Different-Phenotype (%) [10]: 12% | Total Cell Count [10]: 714 | Population Apoptotic (%) [11]: 25% | Population Fragmented Nuclei (%) [11]: 15% | Population Healthy Nuclei (%) [11]: 76% | Population Hoechst High Intensity Objects (%) [11]: 2% | Population Membrane Permeable-Phenotype (%) [11]: 1% | Population Mitochondria Different-Phenotype (%) [11]: 17% | Population Mitotic Cells (%) [11]: 75% | Population Normal (%) [11]: 97% | Population Pyknosed Nuclei (%) [11]: 7% | Population Tubulin-Different-Phenotype (%) [11]: 15% | Total Cell Count [11]: 685 | Population Apoptotic (%) [12]: 20% | Population Fragmented Nuclei (%) [12]: 14% | Population Healthy Nuclei (%) [12]: 79% | Population Membrane Permeable-Phenotype (%) [12]: 0% | Population Mitochondria Different-Phenotype (%) [12]: 30% | Population Mitotic Cells (%) [12]: 80% | Population Pyknosed Nuclei (%) [12]: 6% | Population Tubulin-Different-Phenotype (%) [12]: 14% | Total Cell Count [12]: 537

COC(c1ccccc1)(c1ccccc1)[C@H](Oc1nc(C)cc(C)n1)C(=O)O [AMBRISENTAN]
Population Apoptotic (%) [1]: 38% | Population Fragmented Nuclei (%) [1]: 7% | Population Healthy Nuclei (%) [1]: 75% | Population Hoechst High Intensity Objects (%) [1]: 6% | Population Membrane Permeable-Phenotype (%) [1]: 0% | Population Mitochondria Different-Phenotype (%) [1]: 53% | Population Mitotic Cells (%) [1]: 61% | Population Normal (%) [1]: 93% | Population Pyknosed Nuclei (%) [1]: 16% | Population Tubulin-Different-Phenotype (%) [1]: 30% | Total Cell Count [1]: 249 | Population Healthy Nuclei (%) [2]: 81% | Population Hoechst High Intensity Objects (%) [2]: 11% | Population Mitochondria Different-Phenotype (%) [2]: 63% | Population Normal (%) [2]: 88% | Population Pyknosed Nuclei (%) [2]: 10% | Population Tubulin-Different-Phenotype (%) [2]: 23% | Total Cell Count [2]: 326 | Population Apoptotic (%) [3]: 33% | Population Fragmented Nuclei (%) [3]: 8% | Population Healthy Nuclei (%) [3]: 76% | Population Hoechst High Intensity Objects (%) [3]: 6% | Population Membrane Permeable-Phenotype (%) [3]: 0% | Population Mitochondria Different-Phenotype (%) [3]: 47% | Population Mitotic Cells (%) [3]: 66% | Population Normal (%) [3]: 93% | Population Pyknosed Nuclei (%) [3]: 15% | Population Tubulin-Different-Phenotype (%) [3]: 23% | Total Cell Count [3]: 383 | Population Apoptotic (%) [4]: 56% | Population Fragmented Nuclei (%) [4]: 5% | Population Healthy Nuclei (%) [4]: 80% | Population Hoechst High Intensity Objects (%) [4]: 13% | Population Mitochondria Different-Phenotype (%) [4]: 57% | Population Mitotic Cells (%) [4]: 43% | Population Normal (%) [4]: 86% | Population Pyknosed Nuclei (%) [4]: 14% | Population Tubulin-Different-Phenotype (%) [4]: 18% | Total Cell Count [4]: 262 | Population Apoptotic (%) [5]: 37% | Population Fragmented Nuclei (%) [5]: 9% | Population Healthy Nuclei (%) [5]: 76% | Population Hoechst High Intensity Objects (%) [5]: 4% | Population Membrane Permeable-Phenotype (%) [5]: 1% | Population Mitochondria Different-Phenotype (%) [5]: 30% | Population Mitotic Cells (%) [5]: 62% | Population Normal (%) [5]: 95% | Population Pyknosed Nuclei (%) [5]: 14% | Population Tubulin-Different-Phenotype (%) [5]: 19% | Total Cell Count [5]: 313 | Population Apoptotic (%) [6]: 43% | Population Healthy Nuclei (%) [6]: 82% | Population Hoechst High Intensity Objects (%) [6]: 7% | Population Membrane Permeable-Phenotype (%) [6]: 0% | Population Mitochondria Different-Phenotype (%) [6]: 39% | Population Mitotic Cells (%) [6]: 56% | Population Normal (%) [6]: 92% | Population Pyknosed Nuclei (%) [6]: 8% | Population Tubulin-Different-Phenotype (%) [6]: 16% | Total Cell Count [6]: 404 | Population Apoptotic (%) [7]: 30% | Population Fragmented Nuclei (%) [7]: 10% | Population Healthy Nuclei (%) [7]: 73% | Population Hoechst High Intensity Objects (%) [7]: 4% | Population Membrane Permeable-Phenotype (%) [7]: 0% | Population Mitochondria Different-Phenotype (%) [7]: 34% | Population Mitotic Cells (%) [7]: 69% | Population Normal (%) [7]: 95% | Population Pyknosed Nuclei (%) [7]: 15% | Population Tubulin-Different-Phenotype (%) [7]: 18% | Total Cell Count [7]: 441 | Population Apoptotic (%) [8]: 44% | Population Fragmented Nuclei (%) [8]: 8% | Population Healthy Nuclei (%) [8]: 78% | Population Hoechst High Intensity Objects (%) [8]: 12% | Population Mitochondria Different-Phenotype (%) [8]: 41% | Population Mitotic Cells (%) [8]: 55% | Population Normal (%) [8]: 87% | Population Pyknosed Nuclei (%) [8]: 12% | Population Tubulin-Different-Phenotype (%) [8]: 17% | Total Cell Count [8]: 318 | Population Apoptotic (%) [9]: 27% | Population Fragmented Nuclei (%) [9]: 17% | Population Healthy Nuclei (%) [9]: 72% | Population Hoechst High Intensity Objects (%) [9]: 2% | Population Membrane Permeable-Phenotype (%) [9]: 3% | Population Mitochondria Different-Phenotype (%) [9]: 22% | Population Mitotic Cells (%) [9]: 72% | Population Normal (%) [9]: 97% | Population Pyknosed Nuclei (%) [9]: 10% | Population Tubulin-Different-Phenotype (%) [9]: 13% | Total Cell Count [9]: 600 | Population Apoptotic (%) [10]: 40% | Population Fragmented Nuclei (%) [10]: 12% | Population Healthy Nuclei (%) [10]: 80% | Population Hoechst High Intensity Objects (%) [10]: 3% | Population Membrane Permeable-Phenotype (%) [10]: 0% | Population Mitochondria Different-Phenotype (%) [10]: 23% | Population Mitotic Cells (%) [10]: 59% | Population Normal (%) [10]: 96% | Population Pyknosed Nuclei (%) [10]: 7% | Population Tubulin-Different-Phenotype (%) [10]: 10% | Total Cell Count [10]: 605 | Population Apoptotic (%) [11]: 26% | Population Fragmented Nuclei (%) [11]: 14% | Population Healthy Nuclei (%) [11]: 77% | Population Hoechst High Intensity Objects (%) [11]: 2% | Population Membrane Permeable-Phenotype (%) [11]: 1% | Population Mitochondria Different-Phenotype (%) [11]: 18% | Population Mitotic Cells (%) [11]: 73% | Population Normal (%) [11]: 97% | Population Pyknosed Nuclei (%) [11]: 8% | Population Tubulin-Different-Phenotype (%) [11]: 13% | Total Cell Count [11]: 711 | Population Apoptotic (%) [12]: 53% | Population Healthy Nuclei (%) [12]: 79% | Population Hoechst High Intensity Objects (%) [12]: 7% | Population Membrane Permeable-Phenotype (%) [12]: 0% | Population Mitochondria Different-Phenotype (%) [12]: 27% | Population Mitotic Cells (%) [12]: 46% | Population Normal (%) [12]: 92% | Population Pyknosed Nuclei (%) [12]: 5% | Population Tubulin-Different-Phenotype (%) [12]: 15% | Total Cell Count [12]: 480
